Screens as filed in PubChem.
An excerpt weighted towards active compounds, which were near 12% of everything screened.
L major viab = Leishmania major promastigote growth inhibition, primary screen; Leishmania major promastigotes, resazurin fluorescence viability; inhibition, % at 10 µM; actives 9% (n = 200,000); AID 1063, 2008; in the data active = inhibition above about 50%;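 note: promastigotes grown with compound for 44 hours at 28 °C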
Diaph act CS = compounds boosting diaphorase resazurin reduction – biochemical, uHTS, resorufin fluorescence, counter-screen for diaphorase-coupled primary assays, primary screen; Diaphorase/resazurin coupled assay, 16 min; active compounds read high; 1 = vehicle wells, 0 = NADH-free wells; activation factor at 20 µM; actives 0.005% (n = 190,000); AID 1229, 2008;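 active = diaphorase activity raised at least twofold by the compound at 20 µM; inactive = activation factor below 2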
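System – purified diaphorase enzyme from Clostridium kluyveri · Input – enzyme 0.07 U/mL final · Also added – final NADH 0.114 mM, resazurin 0.1 mM · Measured by – fluorescence of resorufin, 544 nm excitation, 590 nm emission · Timing – 16 min enzyme reaction, ambient temperature · Measure – resorufin increase flagging diaphorase activators or reducers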
ROMK primary = ROMK potassium channel modulators, primary screen, cell-based, thallium flux, MLSMR library | Tet-inducible ROMK, thallium flux fluorescence; actives lie on both sides | B-score at 10 µM | ATP-sensitive inward rectifier potassium channel 1 (Homo sapiens), P48048 | AID 1918, 2009 | actives 2% (n = 130,000);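 active = signal ratio slope over the read window, or its plate-corrected B-score, at least 3 SD from the plate mean, either direction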;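 note: B-score of the F/F0 ratio slope over 7 to 12 s after thallium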
WT yeast gro inh = growth inhibition of WT strain, primary screen, mitochondrial fusion inhibitor project, WT and mutant strains, chemical genetic; actives 2.1% (n = 190,000); inhibition, % at 10 µM; mitochondrial fusion phenotypic screen; AID 1362, 2008; in the data active = inhibition above about 58%; tested in S. cerevisiae
Cl transport mod = KCC2 cotransporter modulators, thallium flux, primary screen, cell-based, HEK293 KCC2, FluoZin-2 fluorescence, MLSMR; Solute carrier family 12 member 5 (Homo sapiens), Q9H2X9; KCC2 cells, thallium flux FluoZin-2 fluorescence; B-score of Tl+ flux slope (higher = more flux/activation; lower = inhibition) at 10 µM; actives 2.2% (n = 190,000); AID 1456, 2008;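 active = thallium flux slope and its plate-corrected score both differing from the plate sample mean at a set confidence after two filtering rounds, in either direction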;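 note: slope of fluorescence scaled to starting intensity during 10 to 20 s after thallium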
Diaphorase inh = diaphorase inhibitors and chemical oxidizers, primary screen, counter-screen for diaphorase-coupled primary assays, biochemical, uHTS, resorufin fluorescence. diaphorase resazurin-to-resorufin fluorescence, NADH, 16 min; bacterial (C. kluyveri) enzyme, not human. inhibition, % at 20 µM. actives 0.69% (n = 190,000). AID 1217, 2008;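 active = primary screen inhibition at 20 µM above a set limit, cut at about 50% in these data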;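 note: plate controls were DMSO with full reaction for no effect and wells lacking NADH for full effect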
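System: Bacterial diaphorase enzyme (C. kluyveri) | Incubation: 16-min room-temperature incubation before reading | Benchmarks: No-NADH positive control and DMSO neutral control | Measured by: Resorufin fluorescence 544/590 nm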
* marks the source's active call; other numbers are inactive results; x = no result given.

SMILES	L major viab	Diaph act CS	ROMK primary	WT yeast gro inh	Cl transport mod	Diaphorase inh
CC(=O)N1N=C(c2ccco2)CC1c1cccs1 (centres undefined)	-4	1	x	14	x	0
C=CCNC(=O)COc1ccc(N(C)S(=O)(=O)c2ccc(NC(C)=O)cc2)cc1	6	0.7	0.0049	-12	0.053	28
O=C(CSc1ncccn1)NCc1ccccc1	-3	0.9	0.65	19	0.13	7
CNC(=S)NNC(=O)Cc1ccc(OC)cc1	x	x	x	x	-0.97	x
CC1CN(C(=O)c2cccn(Cc3c(Cl)cccc3Cl)c2=O)CC(C)O1 (centres undefined)	-4	0.9	0.32	1	-0.85	8
S=c1[nH]nc(C2COc3ccccc3O2)o1 (centres undefined)	-5	0.9	x	7	-6.9*	13
COc1cc(/C=C2/CCc3ccccc3C2=O)cc(OC)c1OC	55*	0.8	x	6	-1.4	16
COc1c(Cl)cc(Cl)cc1/C=N/n1cnnc1	19	1.2	-0.49	2	x	-17
S=c1[nH]nc(Cc2cccc3ccccc23)n1-c1ccccc1	-1	0.7	-0.79	10	x	33
CCCCn1c(SCC(=O)/C(C#N)=C(\C)N)nc2ccccc2c1=O	8	0.8	3*	-22	24*	25
Cc1ccn2c(Nc3ccccc3C)c(-c3cccnc3)nc2c1	21	0.9	-0.67	20	0.47	6
CCN(CC(O)CON=C1c2ccccc2-c2ccccc21)S(=O)(=O)c1ccc(Cl)cc1 (centres undefined)	100*	0.9	x	7	-1.5	13
CN1/C(=C\C=N\NC(=O)c2ccccc2Br)C(C)(C)c2ccccc21	50*	0.9	-2.3	-7	-1.9	12
Cc1ccc(S(=O)(=O)Nc2ccnc3ccccc23)cc1	-1	0.9	-1.8	8	x	8
CCOc1ccc(-n2c(-c3ccccc3)c[n+]3c2CCC3)cc1	94*	1.1	x	-6	-0.31	-14
CCOc1cccc(C(=O)NC(=S)Nc2cccc(NC(=O)c3ccccc3Cl)c2)c1	7	0.8	0.13	24	-1.6	16
O=C(NCc1ccccn1)C1CCN(Cc2cccc(OCc3ccccc3)c2)CC1	100*	1	-0.98	-1	-0.077	0
CCC(=O)Nc1ccc(N2CCCCC2)cc1	-2	1.2	0.47	9	-0.21	-15
CCOc1ccccc1/C=C/C(=O)c1ccc(Cl)cc1	78*	0.9	-0.4	19	-0.54	14
COc1cccc(NC(=O)CC2S/C(=N\S(=O)(=O)c3ccccc3)N(c3ccccc3)C2=O)c1 (centres undefined)	61*	0.8	0.45	10	0.013	18
O=C(Nc1ccc(S(=O)(=O)Nc2ncccn2)cc1)c1cccc(S(=O)(=O)N2CCOCC2)c1	x	x	x	x	0.73	x
COc1cccc(C2CC(=O)N3CN(c4ccccc4F)CSC3=C2C#N)c1 (centres undefined)	0	0.6	x	13	x	41
CCOc1cc(/C=N/OC(C)=O)ccc1OCc1ccccc1	7	0.9	x	-2	-1.2	15
CCN(CC(=O)NC1CCCC1)S(=O)(=O)c1ccc(C)cc1	-6	0.9	x	3	0.009	8
CCOc1cc(CN2CCC(CO)(Cc3cccc(C(F)(F)F)c3)CC2)ccc1OC	85*	1	-1.8	5	-0.37	0
SMILES	L major viab	Diaph act CS	ROMK primary	WT yeast gro inh	Cl transport mod	Diaphorase inh
Cc1ccc(/C(N)=N/OC(=O)N2c3ccccc3Sc3ccccc32)cc1	100*	x	x	x	x	x
CC1CN(CC(O)COC(c2ccc(Cl)cc2)c2ccc(Cl)cc2)CC(C)O1 (centres undefined)	67*	0.9	x	57	0.8	9
S=c1[nH]nc(Cc2ccc(Br)cc2)n1/N=C/c1ccc(Cl)cc1	-5	0.7	0.91	93*	1.5	28
O=C(Nc1cccc(S(=O)(=O)N2CCOCC2)c1)c1ccco1	93*	1	0.5	x	1.6	1
CCOC(=O)C1=C(Nc2ccccc2)CC(C)(O)C(C(=O)OCC)C1c1ccc(Cl)cc1 (centres undefined)	5	0.9	x	71*	0.34	12
N#C/C(=C\c1ccccc1C(F)(F)F)C(=O)Nc1ccccc1	2	0.9	x	17	0.56	8
CCc1cccc(OCCCn2ccnc2)c1	95*	0.9	0.057	11	0.47	6
O=C(NC1=NCCS1)c1cc(-c2cccc(Br)c2)nc2ccccc12	9	0.9	x	80*	0.86	14
COCCCn1c(=S)[nH]c2ncccc2c1=O	-2	0.9	x	15	3.6	8
COC(=O)C(C)NC(=S)N1CCN(c2c(F)cc3c(=O)c(C(=O)O)cn(C4CC4)c3c2OC)CC1C (centres undefined)	x	x	x	x	-1.1	x
O=C(NC1CCN(Cc2ccccc2)CC1)c1cc(-c2ccccn2)nc2ccccc12	0	1	-1.1	9	0.014	-4
N#C/C(=C\c1ccc([N+](=O)[O-])cc1)C(=O)NCCCn1ccnc1	x	x	x	x	-0.13	x
Cc1cccc(NC(=S)NNC(=O)c2cccc([N+](=O)[O-])c2)c1	x	x	-1.1	x	-0.035	x
CN(C(=S)Nc1ccc(SC(F)F)cc1)c1ccc(O)cc1	0	0.5	x	87*	0.66	47
O=C(CNC(=S)N(Cc1ccccc1)Cc1ccccc1F)NCc1ccc(Cl)cc1	8	0.9	-0.17	81*	-0.047	13
Cc1cc(/C=N/NC(=O)c2ccccc2F)c(C)n1-c1ccccc1	2	0.9	4.2*	-7	-1.6	6
CC(=O)Nc1cccc(NC(C)=O)n1	-2	1.2	x	-11	1	-17
Cc1[nH]c2ccccc2c1/C=C/C(=O)c1ccncc1	x	x	x	x	-0.36	x
